# Experimental data pooled from the literature.
# Each line is one published result; the experiments were not run side by side.
# Target: 3-phosphoinositide-dependent protein kinase 1 (PDPK1, Homo sapiens, UniProt O15530)
SMILES,test,conditions,inhibition [%]
CCN(CC)CCNC(=O)c1c(C)[nH]c(/C=C2\C(=O)Nc3ccc(F)cc32)c1C,"binding, competition with immobilised ligand",10 µM,71
CC(C)COc1cccc(Cl)c1-c1cc2cnc(N)nc2nc1N1C[C@@H]2[C@@H](N)[C@@H]2C1,"enzyme activity, inhibitor, FRET",25 µM,0
Cc1ccc(Nc2nccc(N(C)c3ccc4c(C)n(C)nc4c3)n2)cc1S(N)(=O)=O,"enzyme activity, inhibitor",10 µM,34
O=C(CSc1nc2nccnc2c(=O)n1CCc1ccccc1)Nc1nccs1,"enzyme activity, inhibitor",10 µM,11
CN(c1ncccc1CNc1nc(Nc2ccc3c(c2)CC(=O)N3)ncc1C(F)(F)F)S(C)(=O)=O,"enzyme activity, inhibitor",1 µM,36
CCCS(=O)(=O)Nc1ccc(F)c(C(=O)c2c[nH]c3ncc(-c4ccc(Cl)cc4)cc23)c1F,"enzyme activity, inhibitor",1 µM,< 10
CCCCNc1ncc2c(-c3ccc(F)cc3)nn(C[C@H]3CC[C@H](N)CC3)c2n1,"target engagement in cells, inhibitor, chemoproteomics",20 mM,7.1
COc1cc2ncnc(Nc3ccc(Oc4ccccc4)c(C)c3C)c2cc1OC,"enzyme activity, inhibitor",1 µM,-2
CC/C(=N\NC(=O)NCc1cccc(O)c1)c1ccc(O)c(C)c1O,"enzyme activity, inhibitor",0.1 µM,-1.2
CNC(=O)c1cc(Oc2ccc(NC(=O)Nc3ccc(Cl)c(C(F)(F)F)c3)cc2)ccn1,"enzyme activity, inhibitor",10 µM,8
CN(C)C1CCN(CC#Cc2nn(C3CCCC3)c3nc(NCc4ccccc4)ncc23)C1 (stereo not drawn),"enzyme activity, inhibitor, FRET",0.1 µM,0
C=CC(=O)Nc1cc(Nc2nccc(Nc3cc(Cl)c(F)cc3C(C)(C)O)n2)c(OC)cc1N1CC[C@@H](N(C)C)C1,"enzyme activity, inhibitor",1 µM,-2
